# Assay results as given in ChEMBL document CHEMBL2062406, “Fluorocyclopentenyl-cytosine with broad spectrum and potent antitumor activity” (J Med Chem, 2012).
# Active and inactive are the calls of the source. No cut-off for these calls is given here.
# How the values were obtained:
# [1] = test system: MDA-MB-231; assay: Antitumor activity against human MDA-MB-231 cells by SRB method; format: functional, cell-based
# [2] = test system: K562; assay: Antitumor activity against human K562 cells by SRB method; format: functional, cell-based
# [3] = test system: UMRC2; assay: (§1) Antitumor activity against human UMRC2 cells by SRB method; format: functional, cell-based
# [4] = test system: PC-3; assay: Antitumor activity against human PC3 cells by SRB method; format: functional, cell-based
# [5] = test system: HT-29; assay: Antitumor activity against human HT-29 cells by SRB method; format: functional, cell-based
# [6] = test system: LNCaP; assay: Antitumor activity against human LNCAP cells by SRB method; format: functional, cell-based
# [7] = test system: OVCAR-3; assay: Antitumor activity against human OVCAR3 cells by SRB method; format: functional, cell-based
# [8] = test system: U-251; assay: Antitumor activity against human U251 cells by SRB method; format: functional, cell-based
# [9] = test system: MKN-45; assay: Antitumor activity against human MKN45 cells by SRB method; format: functional, cell-based
# [10] = test system: HepG2; assay: Antitumor activity against human HepG2 cells by SRB method; format: functional, cell-based
# [11] = test system: HCT-116; assay: Antitumor activity against human HCT116 cells by SRB method; format: functional, cell-based
# [12] = test system: SK-MEL-28; assay: Antitumor activity against human SK-MEL-28 cells by SRB method; format: functional, cell-based
# [13] = test system: MCF7; assay: Antitumor activity against human MCF7 cells by SRB method; format: functional, cell-based
# [14] = test system: PANC-1; assay: Antitumor activity against human PANC1 cells by SRB method; format: functional, cell-based
# [15] = test system: A549; assay: Antitumor activity against human A549 cells by SRB method; format: functional, cell-based
# [16] = test system: NCI-H226; assay: Antitumor activity against human NCI-H226 cells by SRB method; format: functional, cell-based
# [17] = test system: HeLa; assay: Antitumor activity against human HeLa cells by SRB method; format: functional, cell-based
# [18] = test system: OVCAR-3; assay: Antitumor activity against human OVCAR3 cells at 1 uM by SRB method; format: functional, cell-based
# [19] = test system: A549; assay: Antitumor activity against human A549 cells xenografted in ip dosed nu/nu mouse assessed as inhibition of tumor weight administered three times a week for 3 weeks; format: functional, organism-based
# Procedure, shortened: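 Male nu/nu mice carried subcutaneous right-flank A549 xenografts (3 × 10⁶ cells). Treatment started at about 100 mm³ with 3 or 10 mg/kg intraperitoneally, three times weekly for three weeks. Tumors were excised and weighed on day 38. Comparison was with the vehicle control group, with significance at p < 0.05 or p < 0.01.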
# [20] = test system: PC-3; assay: Antitumor activity against human PC3 cells at 1 uM by SRB method; format: functional, cell-based
# [21] = test system: HeLa; assay: Antitumor activity against human HeLa cells at 1 uM by SRB method; format: functional, cell-based
# [22] = as §1; format: functional, cell-based
# [23] = test system: K562; assay: Antitumor activity against human K562 cells at 1 uM by SRB method; format: functional, cell-based
# [24] = test system: PANC-1; assay: Antitumor activity against human PANC1 cells at 1 uM by SRB method; format: functional, cell-based
# [25] = test system: Mus musculus; assay: Toxicity in nu/nu mouse xenografted with human A549 cells assessed as change in body weight 3 to 10 mg/kg, ip administered three times a week for 3 weeks; format: organism-based; set-up: dose 3-10 mg/kg, route intraperitoneal; details: in vivo, 504 h
# Procedure, shortened: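 Mouse body weight was monitored throughout in male nu/nu mice bearing subcutaneous A549 flank xenografts (3 × 10⁶ cells). These mice received 3 or 10 mg/kg intraperitoneally three times a week for three weeks, starting when tumors reached about 100 mm³, and were compared with vehicle controls.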
# [26] = test system: A549; assay: Antitumor activity against human A549 cells xenografted in nu/nu mouse assessed as inhibition of tumor volume at 10 mg/kg, ip administered three times a week for 3 weeks; format: functional; details: 504 h, route intraperitoneal
# Procedure, shortened: (§2)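 Male nu/nu mice received 3 × 10⁶ A549 cells subcutaneously in the right flank. Dosing began at about 100 mm³ tumor volume: 3 or 10 mg/kg intraperitoneally, three times a week for three weeks. Tumor volume was measured by caliper every 2−3 days. Percent inhibition of tumor volume was calculated against a vehicle-treated control group.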
# [27] = test system: MKN-45; assay: Antitumor activity against human MKN45 cells at 1 uM by SRB method; format: functional, cell-based
# [28] = test system: MDA-MB-231; assay: Inhibition of DNMT-1 protein human expression in MDA-MB-231 cells after 24 hrs by Western blot analysis; format: functional, cell-based
# Procedure, shortened: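 MDA-MB-231 cells were exposed to 0, 1, 1.5, 2 or 5 μM for 24 h. DNMT-1 protein was detected by Western blot, with actin as the loading control. Blots are representative of two independent cell cultures.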
# [29] = test system: UMRC2; assay: Antitumor activity against human UMRC2 cells at 1 uM by SRB method; format: functional, cell-based
# [30] = test system: LNCaP; assay: Antitumor activity against human LNCAP cells at 1 uM by SRB method; format: functional, cell-based
# [31] = test system: A549; assay: Antitumor activity against human A549 cells xenografted in nu/nu mouse assessed as inhibition of tumor volume at 3 mg/kg, ip administered three times a week for 3 weeks; format: functional; details: 504 h, route intraperitoneal; procedure, shortened: as §2
# [32] = test system: A549; assay: Antitumor activity against human A549 cells xenografted in ip dosed nu/nu mouse assessed as tumor growth inhibition administered three times a week for 3 weeks; format: functional, organism-based; procedure, shortened: as §2
# [33] = test system: A549; assay: Antitumor activity against human A549 cells at 1 uM by SRB method; format: functional, cell-based
# [34] = test system: HT-29; assay: Antitumor activity against human HT-29 cells at 1 uM by SRB method; format: functional, cell-based
# [35] = test system: MDA-MB-231; assay: Antitumor activity against human MDA-MB-231 cells at 1 uM by SRB method; format: functional, cell-based
# [36] = test system: A549; assay: Antitumor activity against human A549 cells xenografted in ip dosed nu/nu mouse assessed as inhibition of tumor volume administered three times a week for 3 weeks; format: functional, organism-based; procedure, shortened: as §2
# [37] = test system: HepG2; assay: Antitumor activity against human HepG2 cells at 1 uM by SRB method; format: functional, cell-based
# [38] = test system: NCI-H226; assay: Antitumor activity against human NCI-H226 cells at 1 uM by SRB method; format: functional, cell-based
# [39] = test system: HCT-116; assay: Antitumor activity against human HCT116 cells at 1 uM by SRB method; format: functional, cell-based
# [40] = test system: SK-MEL-28; assay: Antitumor activity against human SK-MEL-28 cells at 1 uM by SRB method; format: functional, cell-based
# [41] = test system: MCF7; assay: Antitumor activity against human MCF7 cells at 1 uM by SRB method; format: functional, cell-based
# [42] = test system: U-251; assay: Antitumor activity against human U251 cells at 1 uM by SRB method; format: functional, cell-based
smiles,measurement,setting,value
Nc1ccn([C@H]2C[C@H](O)C(CO)=C2F)c(=O)n1,Activity,[1],inactive
same,Activity,[2],inactive
same,Activity,[3],inactive
same,Activity,[4],inactive
same,Activity,[5],inactive
same,Activity,[6],inactive
same,Activity,[7],inactive
same,Activity,[8],inactive
same,Activity,[9],inactive
same,Activity,[10],inactive
same,Activity,[11],inactive
same,Activity,[12],inactive
same,Activity,[13],inactive
same,Activity,[14],inactive
same,Activity,[15],inactive
same,Activity,[16],inactive
same,Activity,[17],inactive
Nc1ccn([C@@H]2C(F)=C(CO)[C@@H](O)[C@H]2O)c(=O)n1 [RODUCITABINE],Activity,[18],Active
same,inhibition,[19],Dose-dependent effect
same,IC50,[1],0.18 µM
same,IC50,[2],0.82 µM
same,Activity,[20],Active
same,Activity,[21],Active
same,IC50,[22],0.83 µM
same,Activity,[23],Active
same,Activity,[24],Active
same,IC50,[4],0.63 µM
same,Activity,[25],Non-toxic
same,inhibition in vivo at 10 mg/kg,[26],58.1%
same,IC50,[5],0.28 µM
same,IC50,[6],2.67 µM
same,Activity,[27],Active
same,inhibition,[28],Dose-dependent effect
same,IC50,[7],0.8 µM
same,IC50,[8],0.83 µM
same,IC50,[9],0.34 µM
same,Activity,[29],Active
same,IC50,[10],0.79 µM
same,Activity,[30],Active
same,inhibition in vivo at 3 mg/kg,[31],31.8%
same,inhibition,[32],Dose-dependent effect
same,IC50,[11],0.19 µM
same,Activity,[33],Active
same,IC50,[12],1.38 µM
same,Activity,[34],Active
same,Activity,[35],Active
same,IC50,[13],0.34 µM
same,inhibition,[36],Dose-dependent effect
same,Activity,[37],Active
same,Activity,[38],Active
same,Activity,[39],Active
same,IC50,[15],0.5 µM
same,IC50,[16],0.25 µM
same,Activity,[40],Active
same,IC50,[17],1.35 µM
same,Activity,[41],Active
same,Activity,[42],Active
Nc1ccn([C@@H]2O[C@H](CO)[C@@H](O)C2(F)F)c(=O)n1 [GEMCITABINE],inhibition in vivo at 10 mg/kg,[26],76.7%
